# Results reported in ChEMBL document CHEMBL4052832, “Selective Inhibitors of Human Neuraminidase 3” (J Med Chem, 2018).
# pIC50, pKi: −log10 of the molar value. Activity calls are given as the source filed them. The calls are words filed in the database; no cut-off is given here.
# How the values were obtained:
# [1] = target: Sialidase-1 (Mus musculus) (UniProt O35657); experiment: Inhibition of NEU1 in C57BL6 mouse brain homogenate assessed as residual activity at 50 uM using 4MU-NANA as substrate after 30 mins relative to control
# Summary of the method: (§1)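 Brains from 12-week-old WT, neu1−/−, neu3−/− or neu3−/−neu4−/− mice, snap-frozen and homogenized in water; protein by Bradford. Acidic neuraminidase assayed at pH 4.6 using homogenate equal to 300 μg protein, inhibitor 0–150 μM and 200 μM 4MU-NANA, 37 °C for 30 min. Stopped with 0.4 M glycine pH 10.5. Activity relative to no-inhibitor, mean ± SD of 6–12 experiments.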
# Sialidase-4 [2] = target: T1, Sialidase-4 (Homo sapiens, UniProt Q8WWR8); experiment: Inhibition of human N-terminal MBP-fused NEU4 expressed in Escherichia coli using 4MU-NANA as substrate preincubated for 15 mins followed by substrate addition measured after 30 mins by fluorescence based assay
# T1 sequence (Q8WWR8 whole entry): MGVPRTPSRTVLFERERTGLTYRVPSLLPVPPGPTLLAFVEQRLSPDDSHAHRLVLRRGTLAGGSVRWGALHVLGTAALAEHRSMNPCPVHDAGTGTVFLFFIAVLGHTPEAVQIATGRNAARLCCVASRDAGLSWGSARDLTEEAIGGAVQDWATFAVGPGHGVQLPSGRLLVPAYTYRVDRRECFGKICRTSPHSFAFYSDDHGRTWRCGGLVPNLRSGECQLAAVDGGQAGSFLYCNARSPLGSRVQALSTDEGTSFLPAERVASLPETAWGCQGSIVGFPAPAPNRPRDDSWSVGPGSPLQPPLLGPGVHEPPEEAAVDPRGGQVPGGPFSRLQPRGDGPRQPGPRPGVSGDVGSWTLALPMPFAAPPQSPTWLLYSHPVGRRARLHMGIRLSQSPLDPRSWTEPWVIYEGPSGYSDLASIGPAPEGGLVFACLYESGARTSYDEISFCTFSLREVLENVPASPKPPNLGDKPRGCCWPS
# [3] = Inhibition in C57BL6 mouse brain homogenate at 10 uM using 4MU-NANA as substrate after 30 mins relative to control
# Sialidase-3 [4] = target: T2, Sialidase-3 (Homo sapiens, UniProt Q9UQ49); experiment: Inhibition of human N-terminal MBP-fused NEU3 expressed in Escherichia coli using GM3 as substrate preincubated for 15 mins followed by substrate addition measured after 30 mins by fluorescence based assay
# T2 sequence (Q9UQ49 whole entry): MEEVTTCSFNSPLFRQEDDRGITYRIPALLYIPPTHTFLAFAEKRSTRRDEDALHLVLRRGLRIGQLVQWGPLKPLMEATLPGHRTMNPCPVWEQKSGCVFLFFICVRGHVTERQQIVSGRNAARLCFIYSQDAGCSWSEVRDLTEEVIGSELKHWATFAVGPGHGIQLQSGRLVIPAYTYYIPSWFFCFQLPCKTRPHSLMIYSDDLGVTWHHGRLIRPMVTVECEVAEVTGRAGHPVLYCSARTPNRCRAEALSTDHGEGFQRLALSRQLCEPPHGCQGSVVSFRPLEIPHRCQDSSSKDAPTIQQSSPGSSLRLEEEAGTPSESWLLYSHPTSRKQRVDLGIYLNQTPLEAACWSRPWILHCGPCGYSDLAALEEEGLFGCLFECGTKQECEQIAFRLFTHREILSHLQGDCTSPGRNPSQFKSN
# Summary of the method: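 GM3 hydrolysis in 0.1 M sodium acetate pH 4.5. Serially diluted inhibitors preincubated with enzyme 15 min at 0 °C, then GM3 added to 500 μM for 30 min at 37 °C. Quenched with fresh 0.2 M sodium borate pH 10.2, then malononitrile added to form a fluorescent adduct with freed sialic acid; ex 357/em 434 nm.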
# Sialidase-4 [5] = target: T1, Sialidase-4; experiment: Inhibition of human N-terminal MBP-fused NEU4 expressed in Escherichia coli using GM3 as substrate preincubated for 15 mins followed by substrate addition measured after 30 mins by fluorescence based assay
# [6] = target: Sialidase NEU1/NEU4 (Mus musculus) (UniProt O35657+Q8BZL1); experiment: Inhibition of NEU1/NEU4 in NEU3 knockout C57BL6 mouse brain homogenate up to 150 uM using 4MU-NANA as substrate after 30 mins relative to control; summary of the method: as §1
# Sialidase-3 [7] = target: T2, Sialidase-3; experiment: Inhibition of human N-terminal MBP-fused NEU3 expressed in Escherichia coli using 4MU-NANA as substrate preincubated for 15 mins followed by substrate addition measured every minute for 30 mins by fluorescence based assay
# Sialidase-3 [8] = target: T2, Sialidase-3; experiment: Inhibition of human N-terminal MBP-fused NEU3 expressed in Escherichia coli using 4MU-NANA as substrate preincubated for 15 mins followed by substrate addition measured after 30 mins by fluorescence based assay
# Sialidase-1 [9] = target: T3, Sialidase-1 (Homo sapiens, UniProt Q99519); experiment: Inhibition of human CathA-IRES-6His-tagged NEU1 expressed in HEK293T cells using 4MU-NANA as substrate preincubated for 15 mins followed by substrate addition measured every minute for 30 mins by fluorescence based assay; assay type: cell-based; conditions: hek-293t
# Summary of the method: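 Ki determination. Enzyme preincubated with serially diluted inhibitor 15 min at 0 °C, then serial 4MU-NANA concentrations added.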
# Sialidase-4 [10] = target: T1, Sialidase-4; experiment: Inhibition of human N-terminal MBP-fused NEU4 expressed in Escherichia coli using 4MU-NANA as substrate preincubated for 15 mins followed by substrate addition measured every minute for 30 mins by fluorescence based assay
# [11] = target: Sialidase-1 (Mus musculus) (UniProt O35657); experiment: Inhibition of NEU1 in C57BL6 mouse brain homogenate using 4MU-NANA as substrate at 150 uM after 30 mins; summary of the method: as §1
# [12] = target: Sialidase-1 (Mus musculus) (UniProt O35657); experiment: Inhibition of NEU1 in NEU3/NEU4 double knockout C57BL6 mouse brain homogenate up to 150 uM using 4MU-NANA as substrate after 30 mins; summary of the method: as §1
# [13] = target: T4, Sialidase NEU3/NEU4 (Mus musculus) (UniProt Q9JMH7+Q8BZL1); experiment: Inhibition of NEU3/NEU4 in NEU1 knockout C57BL6 mouse brain homogenate using 4MU-NANA as substrate after 30 mins; summary of the method: as §1
# T4 sequence (Q8BZL1 whole entry, looked up): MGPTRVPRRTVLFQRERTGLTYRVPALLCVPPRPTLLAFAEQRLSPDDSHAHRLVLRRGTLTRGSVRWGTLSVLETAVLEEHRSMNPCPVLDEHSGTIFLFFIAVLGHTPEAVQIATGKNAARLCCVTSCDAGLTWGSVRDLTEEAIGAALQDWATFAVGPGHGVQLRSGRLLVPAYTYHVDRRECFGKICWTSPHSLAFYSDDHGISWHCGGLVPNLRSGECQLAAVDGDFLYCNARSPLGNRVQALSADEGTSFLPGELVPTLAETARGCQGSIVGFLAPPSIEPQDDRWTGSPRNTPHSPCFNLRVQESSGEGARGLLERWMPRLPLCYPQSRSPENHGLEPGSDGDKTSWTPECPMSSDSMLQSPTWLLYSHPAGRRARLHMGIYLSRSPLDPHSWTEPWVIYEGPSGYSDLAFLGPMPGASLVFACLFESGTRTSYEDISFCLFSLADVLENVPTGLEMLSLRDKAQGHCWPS
# T4 sequence (Q9JMH7 whole entry, looked up): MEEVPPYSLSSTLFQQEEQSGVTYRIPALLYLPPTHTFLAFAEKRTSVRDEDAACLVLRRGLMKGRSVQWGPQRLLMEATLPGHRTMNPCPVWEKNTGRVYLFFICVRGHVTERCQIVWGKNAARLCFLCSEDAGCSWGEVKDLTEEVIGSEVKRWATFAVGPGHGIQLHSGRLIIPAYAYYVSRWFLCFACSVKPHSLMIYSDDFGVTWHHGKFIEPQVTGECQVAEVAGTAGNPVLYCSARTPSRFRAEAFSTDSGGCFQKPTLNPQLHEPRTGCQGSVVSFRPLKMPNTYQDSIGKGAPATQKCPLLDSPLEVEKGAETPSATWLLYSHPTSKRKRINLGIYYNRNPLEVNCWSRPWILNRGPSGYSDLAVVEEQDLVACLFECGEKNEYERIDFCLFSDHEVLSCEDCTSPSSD
# Sialidase-1 [14] = target: T3, Sialidase-1; experiment: Inhibition of human CathA-IRES-6His-tagged NEU1 expressed in HEK293T cells using 4MU-NANA as substrate preincubated for 15 mins followed by substrate addition measured after 30 mins by fluorescence based assay; assay type: cell-based, HEK-293T
# [15] = Octanol-water partition coefficient, log D of compound at pH 7.4 at 10 uM after 2 hrs by LC-MS based shake flask analysis; assay type: physicochemical
# Summary of the method: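 Shake-flask log D at pH 7.4. Octanol and 0.1 M Tris-HCl pH 7.4, mutually saturated. Compound at 10 μM in buffer with 0.1% DMSO, at two octanol:buffer ratios, each in triplicate.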
# [16] = Kinetic solubility of compound in Prisma HT 6.5 buffer at pH 7.4 at 10 mM incubated in supersonic bath for 30 mins measured after 24 hrs by LC-MS analysis; assay type: physicochemical; conditions: pH 6.5, in the assay text read “at pH 6.5” for “at pH 7.4”, read-out: Kinetic_solubility
# Summary of the method: (§2)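 Kinetic solubility. 10 mM DMSO stock diluted 1:100 into 0.1 M Tris-HCl pH 7.4, Prisma HT buffer, or 0.9% NaCl in water (final 1% DMSO). Sonicated 30 min at 25 °C, equilibrated 24 h at 25 °C, filtered (0.2 μm), diluted in MeOH and analysed by LC-MS. Single measurements.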
# [17] = Kinetic solubility of compound in Tris-HCl buffer at pH 7.4 at 10 mM incubated in supersonic bath for 30 mins measured after 24 hrs by LC-MS analysis; assay type: physicochemical; conditions: for solubility kinetic at 24 h, 10000 µM: Tris-HCl buffer, pH 7.4, read-out: Kinetic_solubility; summary of the method: as §2
# [18] = Kinetic solubility of compound in 0.9% NaCl at 10 mM incubated in supersonic bath for 30 mins measured after 24 hrs by LC-MS analysis; assay type: physicochemical; conditions: read-out: Kinetic_solubility; summary of the method: as §2
# [19] = target: Sialidase-1 (Mus musculus) (UniProt O35657); experiment: Inhibition of NEU1 in C57BL6 mouse brain homogenate assessed as residual activity at 10 uM using 4MU-NANA as substrate after 30 mins relative to control; summary of the method: as §1
# [20] = target: T4, Sialidase NEU3/NEU4 (Mus musculus); experiment: Inhibition of NEU3/NEU4 in NEU1 knockout C57BL6 mouse brain homogenate assessed as residual activity using 4MU-NANA as substrate after 30 mins relative to control; summary of the method: as §1
smiles,measurement,setting,value
CC(=O)N[C@H]1[C@H]([C@H](O)[C@H](O)Cn2cc(-c3ccc(-c4ccccc4)cc3)nn2)OC(C(=O)O)=C[C@@H]1O,Activity,[1],60%
same,pIC50,Sialidase-4 [2],6.28
same,inhibition,[3],< 70%
same,pIC50,Sialidase-3 [4],4.92
same,pIC50,Sialidase-4 [5],5.43
same,inhibition,[6],20%
same,pKi,Sialidase-3 [7],6.55
same,pIC50,Sialidase-3 [8],6.15
same,Ki,Sialidase-1 [9],Not Active
same,pKi,Sialidase-4 [10],6.59
same,inhibition,[11],inactive
same,inhibition,[12],inactive
same,inhibition,[13],Active
same,pIC50,Sialidase-1 [14],< 3.30
CC(=O)N[C@H]1[C@H]([C@H](O)[C@H](O)Cn2cc(-c3ccc(C(=O)O)cc3)nn2)OC(C(=O)O)=C[C@@H]1N=[N+]=[N-],pIC50,Sialidase-1 [14],< 3.30
CCCCC(=O)NC[C@@H](O)[C@@H](O)[C@@H]1OC(C(=O)O)=C[C@H](O)[C@H]1NC(C)=O,"logD at 2 h, 10 µM",[15],-1
same,pIC50,Sialidase-4 [2],3.66
CC(=O)N[C@H]1[C@H]([C@H](O)[C@H](O)Cn2cc(-c3ccc(C(=O)O)cc3)nn2)OC(C(=O)O)=C[C@@H]1NC(=N)N,pIC50,Sialidase-4 [2],4.62
same,pIC50,Sialidase-3 [8],6.21
same,pIC50,Sialidase-1 [14],< 3.30
CC(=O)N[C@H]1[C@H]([C@H](O)[C@H](O)Cn2cc(-c3ccc(C(=O)O)cc3)nn2)OC(C(=O)O)=C[C@@H]1O,pIC50,Sialidase-4 [2],5.52
same,pIC50,Sialidase-3 [8],5.96
same,pIC50,Sialidase-1 [14],3.62
CC(=O)N[C@H]1[C@H]([C@H](O)[C@H](O)Cn2cc(-c3ccc(CO)cc3)nn2)OC(C(=O)O)=C[C@@H]1O,"logD at 2 h, 10 µM",[15],< -1.5
CC(=O)N[C@H]1[C@H]([C@H](O)[C@H](O)Cn2cc(-c3ccc(C(=O)O)cc3)nn2)OC(C(=O)O)=C[C@@H]1N,pIC50,Sialidase-4 [2],< 3.30
same,pIC50,Sialidase-3 [8],< 3.30
same,pIC50,Sialidase-1 [14],< 3.30
CC(=O)N[C@H]1[C@H]([C@H](O)[C@H](O)CO)OC(C(=O)O)=C[C@@H]1NC(=N)N [ZANAMIVIR],Ki,Sialidase-1 [9],Not Active
same,pIC50,Sialidase-1 [14],< 3.30
CC(=O)N[C@H]1[C@H]([C@H](O)[C@H](O)CO)OC(C(=O)O)=C[C@@H]1O [NEU5AC2EN],"logD at 2 h, 10 µM",[15],< -1.5
same,Ki,Sialidase-1 [9],Not Active
CCCOC(=O)C1=C[C@H](O)[C@@H](NC(C)=O)[C@H]([C@H](O)[C@H](O)Cn2cc(-c3ccc(-c4ccccc4)cc3)nn2)O1,"solubility kinetic at 24 h, 10000 µM",[16],1.7 µg/mL
same,"solubility kinetic at 24 h, 10000 µM",[17],2.8 µg/mL
same,"solubility kinetic at 24 h, 10000 µM",[18],2.4 µg/mL
CC(=O)N[C@H]1[C@H]([C@H](O)[C@H](O)Cn2cc(-c3ccc(-c4ccccc4)cc3)nn2)OC(C(=O)O)=C[C@@H]1NC(=N)N,"logD at 2 h, 10 µM",[15],1.2
same,pIC50,Sialidase-3 [4],5.42
same,pKi,Sialidase-3 [7],6.49
same,pIC50,Sialidase-3 [8],6.24
same,Ki,Sialidase-1 [9],Not Active
same,Activity,[19],85%
same,inhibition,[12],inactive
same,Activity,[20],60%
same,pIC50,Sialidase-1 [14],< 3.30
CC(=O)N[C@H]1[C@H]([C@H](O)[C@H](O)Cn2cc(-c3ccc(C(=O)O)cc3)nn2)OC(C(=O)O)=C[C@@H]1NC(=O)NCCC(=O)O,pIC50,Sialidase-3 [8],< 3.30
same,pIC50,Sialidase-1 [14],< 3.30
COC(=O)C1=C[C@H](O)[C@@H](NC(C)=O)[C@H]([C@H](O)[C@H](O)Cn2cc(-c3ccc(-c4ccccc4)cc3)nn2)O1,"solubility kinetic at 24 h, 10000 µM",[16],> 1 µg/mL
same,"logD at 2 h, 10 µM",[15],2.3
same,Kinetic_solubility,"[17]; buffer, pH 7.4, 10000 µM",1.5 µg/mL
same,"solubility kinetic at 24 h, 10000 µM",[18],> 1 µg/mL
CCOC(=O)C1=C[C@H](O)[C@@H](NC(C)=O)[C@H]([C@H](O)[C@H](O)Cn2cc(-c3ccc(-c4ccccc4)cc3)nn2)O1,"solubility kinetic at 24 h, 10000 µM",[16],3.2 µg/mL
same,"logD at 2 h, 10 µM",[15],3.4
same,"solubility kinetic at 24 h, 10000 µM",[17],13.8 µg/mL
same,"solubility kinetic at 24 h, 10000 µM",[18],3.7 µg/mL
CC(=O)N[C@H]1[C@H]([C@H](O)[C@H](O)Cn2cc(-c3ccc(Oc4ccccc4)cc3)nn2)OC(C(=O)O)=C[C@@H]1O,pIC50,Sialidase-1 [14],< 3.30
